Laboratory results taken from ChEMBL document CHEMBL5120974, “Antitubercular Activity of Novel 2-(Quinoline-4-yloxy)acetamides with Improved Drug-Like Properties” (ACS Med Chem Lett, 2022).
In brackets after ≈: the same amount, converted by molar mass.

Columns and labels:
Format in all cases: functional
[1] = tested on: Mycobacterium tuberculosis; assay: Antitubercular activity against Multidrug-resistant Mycobacterium tuberculosis clinical isolate PT2 assessed as bacterial growth inhibition incubated for 7 days by resazurin dye based assay; conditions: PT2, 168 h, time 7 day
[2] = tested on: Mycobacterium tuberculosis; assay: Antitubercular activity against Multidrug-resistant Mycobacterium tuberculosis clinical isolate PT12 assessed as bacterial growth inhibition incubated for 7 days by resazurin dye based assay; conditions: PT12, 168 h, time 7 day
[3] = tested on: Mycobacterium tuberculosis; assay: Antitubercular activity against Multidrug-resistant Mycobacterium tuberculosis clinical isolate PT20 assessed as bacterial growth inhibition incubated for 7 days by resazurin dye based assay; conditions: PT20, 168 h, time 7 day
[4] = tested on: Mycobacterium tuberculosis; assay: Antitubercular activity against Multidrug-resistant Mycobacterium tuberculosis qcrB-T313A mutant assessed as bacterial growth inhibition incubated for 7 days by resazurin dye based assay; conditions: time 7 day
In short: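 MIC measured against a spontaneous mutant selected for resistance to 2-(quinolin-4-yloxy)acetamides, with a fully sequenced genome and a single qcrB change (ACC to GCC at nucleotide 937, T313A substitution).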

SMILES	MIC [1] [µM]	MIC [2] [µM]	MIC [3] [µM]	MIC [4] [µM]
CO[C@H]1/C=C/O[C@@]2(C)Oc3c(C)c(O)c4c(O)c(c(/C=N/N5CCN(C)CC5)c(O)c4c3C2=O)NC(=O)/C(C)=C\C=C\[C@H](C)[C@H](O)[C@@H](C)[C@@H](O)[C@@H](C)[C@H](OC(C)=O)[C@@H]1C [RIFAMPIN]	> 48.6	> 48.6	> 48.6	
COc1ccc2nc(C)cc(OCC(=O)Nc3ccc(N4CCCCC4)cc3)c2c1	< 0.04	0.19 (≈ 0.077 µg/mL)	< 0.04	>24.7
NNC(=O)c1ccncc1 [ISONIAZID]		146 (≈ 20 µg/mL)		2.3 (≈ 0.315 µg/mL)
CCc1cc(OCC(=O)Nc2ccc(N3CCCCC3)cc2)c2cc(OC)ccc2n1	< 0.04	0.19 (≈ 0.0797 µg/mL)	< 0.04	>23.8
